The nature of data set [1]: Drug metabolism assessed as dehydration by metabolic soft spot analysis. The format is physicochemical.
Data set [2] addresses T1, Adenosine receptor A2b (Homo sapiens) (UniProt P29275).
T1 sequence (whole entry): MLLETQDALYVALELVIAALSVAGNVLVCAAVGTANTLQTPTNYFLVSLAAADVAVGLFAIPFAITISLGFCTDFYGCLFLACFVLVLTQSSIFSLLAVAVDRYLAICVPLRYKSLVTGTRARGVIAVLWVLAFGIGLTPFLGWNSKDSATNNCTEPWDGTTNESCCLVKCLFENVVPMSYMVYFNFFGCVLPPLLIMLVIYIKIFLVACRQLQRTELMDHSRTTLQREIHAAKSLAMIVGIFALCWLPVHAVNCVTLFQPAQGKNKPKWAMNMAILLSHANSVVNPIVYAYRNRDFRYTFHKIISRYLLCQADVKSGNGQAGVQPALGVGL
Briefly: Displacement of [3H]MRS-1754 from human adenosine A2B receptor expressed in HEK293 cell membranes at 1 uM after 90 mins relative to control. The procedure, abridged:
(§1)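 Membranes from HEK-293 cells stably transfected with human receptor, pre-treated with adenosine deaminase. Radioligands: 1 nM [3H]DPCPX (A1), 1 nM [3H]ZM241385 (A2A), 1.6 nM [3H]MRS-1754 (A2B), 2 nM [3H]HEMADO (A3). Buffers: Tris pH 7.4 (A1, A2A, A3) or pH 6.5 (A2B), with ADA. Incubated 90 min at room temperature, then filtered. Nonspecific binding defined with 100 µM NECA. Ki from 8 concentrations run in triplicate.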
For orientation: Loss of bound radioactivity is the signal in a displacement assay; it reports binding, not function.

Data set [3] can be described thus: Drug metabolism assessed as hydroxylation at N-1 propyl by metabolic soft spot analysis. The data set is classed as physicochemical.
For data set [4], the target named is T1, Adenosine receptor A2b (Homo sapiens). Briefly: Displacement of [3H]MRS-1754 from human adenosine A2B receptor expressed in HEK293 cell membranes at 30 uM after 90 mins relative to control. The procedure, abridged:
as §1

The target of data set [5] is T2, Adenosine receptor A3 (Homo sapiens) (UniProt P0DMS8).
T2 sequence (whole entry): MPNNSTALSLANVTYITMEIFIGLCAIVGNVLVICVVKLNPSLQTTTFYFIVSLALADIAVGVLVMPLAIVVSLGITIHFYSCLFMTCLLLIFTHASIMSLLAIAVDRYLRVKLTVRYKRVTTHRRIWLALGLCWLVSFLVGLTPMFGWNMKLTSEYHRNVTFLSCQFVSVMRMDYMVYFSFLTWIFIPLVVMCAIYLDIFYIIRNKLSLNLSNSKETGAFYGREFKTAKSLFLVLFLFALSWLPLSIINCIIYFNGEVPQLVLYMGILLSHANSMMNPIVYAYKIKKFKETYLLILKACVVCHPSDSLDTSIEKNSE
Kind of data set: Displacement of [3H]HEMADO from human adenosine A3 receptor expressed in HEK293 cell membranes at 1 uM after 90 mins relative to control. A digest of the protocol:
as §1

The nature of data set [6]: Drug metabolism assessed as hydroxylation at C-8 cyclopentyl by metabolic soft spot analysis. The data set is classed as physicochemical.
Data set [7] concerns Rattus norvegicus. Kind of data set: Natriuretic activity in Wistar rat at 3 to 30 mg/kg, po via gavage measured after 4 hrs. The format is functional, organism-based. A digest of the protocol:
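Male Wistar rats (250-300 g, n = 6) dosed orally at 5 mL/kg. Vehicles: DMAC 5%/NaOH/saline, or NMP 10%/PEG-400 20%/saline pH 12.0. Rats were then kept singly in metabolic cages without food or water for 4 h. Urine volume, Na+ and K+ were measured with a biochemistry analyser.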

The subject of data set [8] is Rattus norvegicus. Kind of data set: Effect on serum K+ level in Wistar rat at 3 to 30 mg/kg, po via gavage. The data set is classed as ADME, organism-based. The conditions noted are these: in vivo.
Data set [9] is described as follows: Ratio of drug level in Wistar rat brain to plasma at 5 mg/kg, po via gavage measured at 4 hrs post dose by LC-Ms/MS analysis. The data set is classed as ADME, organism-based. The conditions noted are these: read-out: BPR. A digest of the protocol:
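Male Wistar rats, fasted overnight and for 2 h after dosing, given an oral solution at 5 mg/kg (0.5 mg/mL). Vehicle: NMP 10% with Labrasol 30% or PEG-400 20%, in citrate buffer […]. Blood and brain were taken at discrete time points, n = 2 per time point. Brain was homogenized 1:2 in PBS. Samples were precipitated with acetonitrile and run on LC-MS/MS; LLOQ 10 ng/mL.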

The source made the active and inactive calls. No cut-off for these calls is given here.

With `CCCn1c(Oc2cccnc2C)nc2nc(C3CCCC3)[nH]c2c1=O`, the Drug metabolism result in data set [1], in data set [3] and in data set [6] was “Metabolite_Detected” throughout. The inhibition – broadly, the drop in the measured response relative to a control, in per cent – in data set [2] is 49%; in [4], 91%; in data set [5] it was 35%.
As to `CCCn1c(Oc2ccc(F)c(F)c2)nc2nc(C3CCCC3)[nH]c2c1=O`, the result in [7] was Active. In data set [8], the Activity result is on record as “Non-Toxic”. Further, the Kp at 4 h in data set [9] amounted to 0.05.

Values taken from ChEMBL document CHEMBL3992564, “Design and synthesis of novel, potent and selective hypoxanthine analogs as adenosine A1 receptor antagonists and their biological evaluation” (Bioorg Med Chem, 2017).
